Laboratory results as given in ChEMBL document CHEMBL5154924, “Discovery of In Vivo Active Sphingosine-1-phosphate Transporter (Spns2) Inhibitors” (J Med Chem, 2022).
Calls of active or inactive are those of the source. The rule behind the calls is not given here.

system: Mus musculus; assay: In vivo inactivation of Spns2 gene in C57BL/6j mouse assessed as decrease in plasma S1P at 20 mg/kg, ip measured after 4 hrs by LC-MS/MS analysis; format: functional, organism-based; conditions: not given
In short: (§1)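 Blood drawn 4 h postdose. Lymphocytes counted from 20 μL blood on a haematology analyzer; plasma S1P quantified by LC-MS/MS. Compared with vehicle-treated controls by t-test.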

Row | SMILES | inhibition
1 | CCCCCCCCCCc1ccc(-c2noc(CCCN)n2)cc1.Cl | Active

system: Mus musculus; assay: In vivo inactivation of Spns2 gene in C57BL/6j mouse assessed as decrease in circulating lymphocytes at 20 mg/kg, ip measured after 4 hrs by blood analyzer; format: functional, organism-based; conditions: not given; in short: as §1

Row | SMILES | inhibition
2 | CCCCCCCCCCc1ccc(-c2noc(CCCN)n2)cc1.Cl | Active

system: not listed separately; assay: Drug concentration in Sprague-Dawley rat plasma at 10 mg/kg, ip at 2 hrs by LC-MS/MS analysis; format: ADME, organism-based; conditions: not given
In short: (§2)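 Single intraperitoneal dose to 4-week-old male rats (n = 4); vehicle 36.1% PEG400/9.1% ethanol/4.6% Solutol/50% H₂O. Tail-nick whole blood (ca. 70 μL) collected at 0, 0.5, 1, 2, 4, 6 and 24 h postdose. Plasma drug levels quantified by LC-MS/MS with an internal standard.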

Row | concentration at 2 h [µM] | SMILES
3 | 5 | CCCCCCCCCCc1ccc(-c2noc(CCCN)n2)cc1.Cl

target: T1, Sphingosine-1-phosphate transporter SPNS2 (Mus musculus) (UniProt Q91VM4); assay: Inhibition of mouse Spns2 transfected in human HeLa cells by measuring S1P release at 2 uM by LC/MS analysis relative to control; format: cell-based; conditions: not given
T1 sequence (whole entry): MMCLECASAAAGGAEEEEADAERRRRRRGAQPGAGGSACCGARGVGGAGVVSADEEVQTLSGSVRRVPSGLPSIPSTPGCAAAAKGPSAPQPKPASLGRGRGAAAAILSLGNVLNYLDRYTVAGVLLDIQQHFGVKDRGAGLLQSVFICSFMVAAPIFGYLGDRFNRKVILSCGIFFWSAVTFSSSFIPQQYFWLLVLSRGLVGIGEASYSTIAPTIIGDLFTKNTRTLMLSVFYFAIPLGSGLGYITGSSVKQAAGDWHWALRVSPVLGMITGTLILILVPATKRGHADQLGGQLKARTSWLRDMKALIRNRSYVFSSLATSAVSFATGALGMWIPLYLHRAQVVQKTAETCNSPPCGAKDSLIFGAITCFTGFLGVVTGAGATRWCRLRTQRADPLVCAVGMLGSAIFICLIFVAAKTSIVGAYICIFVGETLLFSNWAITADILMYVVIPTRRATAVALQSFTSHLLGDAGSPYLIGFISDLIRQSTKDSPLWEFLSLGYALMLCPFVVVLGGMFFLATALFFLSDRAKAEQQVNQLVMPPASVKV
In short: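 HeLa cells stably transfected with mouse Spns2 and selected with G418, grown to near confluence. Medium replaced with RPMI 1640/0.2% fatty acid-free BSA containing 1 mM 4-deoxypyridoxine, 2 mM NaF and 0.2 mM Na₃VO₄. Compound added to duplicate wells, incubated 18–20 h. Medium S1P measured by LC-MS/MS against d₇-S1P after TCA precipitation and methanol extraction. Inhibition expressed relative to no-inhibitor control.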

Row | inhibition [%] | SMILES
4 | 40 | CCCCCCCCc1ccc(CCc2noc(CCCN)n2)cc1
5 | 63 | CCCCCCCCCCc1ccc(-c2c[nH]c(CCCN)n2)cc1
6 | 2 | CCCCCCCCCCc1ccc(-c2noc(CC(O)CN3CCCCC3)n2)cc1 (configuration not stated)
7 | 12 | CCCCCCCCCCc1ccc(-c2noc([C@H]3CCCN3)n2)cc1
8 | 5 | CCCCCCCCCCc1ccc(-c2noc(C(Cl)CCN)n2)cc1 (configuration not stated)
9 | 5 | CCCCCCCCCCc1ccc(-c2noc(CC(O)CNCC)n2)cc1 (configuration not stated)
10 | 19 | CCCCCCCCCCc1ccc(-c2noc(CN3CCNCC3)n2)cc1
11 | 0 | CCCCCCCCCCc1ccc(-c2noc(CC(CN)OC(C)=O)n2)cc1 (configuration not stated)
12 | 44 | CCCCCCCCCCc1ccc(-c2ccn(CCCN)n2)cc1
13 | 26 | CCCCCCCCCCc1cccc(-c2noc(CCCN)n2)c1
14 | 0 | CCCCCCCCCCc1ccc(-c2noc(CCCN3CCCCC3)n2)cc1
15 | 43 | CCCCCCCCCCc1ccc(-c2noc([C@@H](N)CCCCN)n2)cc1
16 | 66 | CCCCCCCCCCc1ccc(-c2noc(C3CCNCC3)n2)cc1
17 | 63 | CCCCCCCCCCc1ccc(-c2noc(CC3CNC3)n2)cc1
18 | 2 | CCCCCCCCCCc1ccc(-c2noc(-c3cccc(CN)c3)n2)cc1
19 | 45 | CCCCCCCCCCc1ccc(-c2ccnn2CCCN)cc1
20 | 34 | CCCCCCCCCc1ccc(Cc2noc(CCCN)n2)cc1
21 | 62 | CCCCCCCCCCc1ccc(-c2noc(CN)n2)cc1
22 | 45 | CCCCCCCCCCc1ccc(-c2noc(CCCNC)n2)cc1
23 | 3 | CCCCCCCCCCc1ccc(-c2noc(CCCN3CCCC3)n2)cc1

Row | inhibition [%] | SMILES
24 | 67 | CCCCCCCCCCc1ccc(-c2noc(CCCN)n2)cc1.Cl
25 | 40 | CCCCCCCCCCc1ccc(-c2noc([C@@H](N)CCCN)n2)cc1
26 | 62 | CCCCCCCCCCc1ccc(-c2noc([C@@H]3CCNC3)n2)cc1
27 | 24 | CCCCCCCCCOc1ccc(-c2noc(CCCN)n2)cc1C(F)(F)F
28 | 49 | CCCCCCCCCOc1ccc(-c2noc(CCCN)n2)cc1
29 | 26 | CCCCCCCCCCc1ccc(-c2noc([C@H]3CCNC3)n2)cc1
30 | 49 | CCCCCCCCCCc1ccc(-c2coc(CCCN)n2)cc1
31 | 65 | CCCCCCCCCCc1ccc(-c2noc(C3CNC3)n2)cc1
32 | 55 | CCCCCCc1ccc(-c2noc(CCCN)n2)cc1
33 | 38 | CCCCCCCCCCc1ccc(-c2noc([C@@H]3CC[C@H](N)C3)n2)cc1
34 | 51 | CCCCCCCCCCc1ccc(-c2cn(C)c(CCCN)n2)cc1
35 | 59 | CCCCCCCCCCc1ccc(-c2noc(CCN)n2)cc1
36 | 59 | CCCCCCCCCCc1ccc(-c2noc(CC(O)CN)n2)cc1 (configuration not stated)
37 | 5 | CCCCCCCCCCc1ccc(-c2noc(CC[C@@H](N)C(=O)O)n2)cc1
38 | 49 | CCCCCCCCCCCc1ccc(-c2noc(CCCN)n2)cc1
39 | 21 | CCCCCCCCCCc1ccc(-c2noc([C@@H]3CCCN3)n2)cc1
40 | 13 | CCCCCCCCCCc1ccc(-c2noc([C@@H]3CCC[C@@H](N)C3)n2)cc1
41 | 2 | CCCCCCCCCCc1ccc(-c2noc(CCCN3CCOCC3)n2)cc1
42 | 61 | CCCCCCCCCc1ccc(-c2noc(CCCN)n2)cc1
43 | 40 | CCCCCCCCCCc1ccc(-c2noc([C@H](CCCCN)NC(C)=O)n2)cc1

Row | inhibition [%] | SMILES
44 | 70 | CCCCCCCCc1ccc(-c2noc(CCCN)n2)cc1
45 | 0 | CCCCCCCCCCc1ccc(-c2noc(CC(O)CN3CCOCC3)n2)cc1 (configuration not stated)
46 | 52 | CCCCCCCc1ccc(-c2noc(CCCN)n2)cc1
47 | 0 | CCCCCCCCNC(=O)c1ccc(-c2noc(CCCN)n2)cc1
48 | 45 | CCCCCCCCCCc1ccc(-c2csc(CCCN)n2)cc1
49 | 8 | CCCCCCCCCCc1ccc(-c2noc(CCCN(C)C)n2)cc1
50 | 50 | CCCCCCCCCCc1ccc(-c2cnn(CCCN)c2)cc1
51 | 29 | CCCCCCCCCCc1ccc(-c2noc([C@H]3CCC[C@@H](N)C3)n2)cc1
52 | 11 | CCCCCCCC(=O)NCc1ccc(-c2noc(CCCN)n2)cc1
53 | 8 | CCCCCCCOc1ccc2cc(-c3noc(CCCN)n3)ccc2c1
54 | 61 | CCCCCCCCCCc1ccc(-c2noc(CC(O)CN(C)C)n2)cc1 (configuration not stated)
55 | 21 | CCCCCCCCCCc1ccc(-c2noc(CC(O)CN3CCCC3)n2)cc1 (configuration not stated)
56 | 35 | CCCCCCCCC(=O)Nc1ccc(-c2noc(CCCN)n2)cc1
57 | 55 | CCCCCCCCCCc1ccc(-c2noc(CCCCN)n2)cc1
58 | 59 | CCCCCCCCCCc1ccc(-c2nnc(CCCN)o2)cc1
59 | 44 | CCCCCCCCCCc1ccc(-c2noc(C[C@@H]3CCNC3)n2)cc1
60 | 50 | CCCCCCCCCCc1ccc(-c2noc([C@H](N)CCCCN)n2)cc1
61 | 14 | CCCCCCCCCCc1ccc(-c2noc([C@@H](N)CCN)n2)cc1
62 | 50 | CCCCCCCCCOc1ccc(-c2noc(CCCN)n2)cc1F

Row | SMILES | inhibition [%]
63 | CCCCCCCCCCc1ccc(-c2noc(C[C@H](C)N)n2)cc1 | 44

system: not listed separately; assay: Half life in Sprague-Dawley rat plasma at 10 mg/kg, ip by LC-MS/MS analysis; format: ADME, organism-based; conditions: not given; in short: as §2

Row | half-life [h] | SMILES
64 | > 8 | CCCCCCCCCCc1ccc(-c2noc(CCCN)n2)cc1.Cl

system: not listed separately; assay: Drug concentration in Sprague-Dawley rat plasma at 10 mg/kg, ip at 24 hrs by LC-MS/MS analysis; format: ADME, organism-based; conditions: not given; in short: as §2

Row | concentration at 24 h [µM] | SMILES
65 | 2 | CCCCCCCCCCc1ccc(-c2noc(CCCN)n2)cc1.Cl

organism: Mus musculus; assay: Selectivity ratio of IC50 for mouse SphK2 to recombinant mouse Snps2; conditions: not given

Row | Ratio IC50 | SMILES
66 | 15 | CCCCCCCCCCc1ccc(-c2noc(CCCN)n2)cc1.Cl

target: T2, Sphingosine-1-phosphate transporter SPNS2 (Mus musculus, UniProt Q91VM4); assay: (§3) Inhibition of mouse Spns2 transfected in human HeLa cells by measuring S1P release by LC/MS analysis; format: cell-based; conditions: not given
T2 sequence (Q91VM4 whole entry): T1 sequence (whole entry)
In short: (§4)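 Mouse Spns2-transfected HeLa cells (G418-selected) held 18–20 h in RPMI 1640/0.2% fatty acid-free BSA containing 1 mM 4-deoxypyridoxine, 2 mM NaF and 0.2 mM Na₃VO₄ across a compound concentration series. Released S1P quantified by LC-MS/MS with d₇-S1P internal standard; IC50 calculated from the concentration–effect curve.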

Row | IC50 [µM] | SMILES
67 | 1.93 | CCCCCCCCCCc1ccc(-c2noc(CCCN)n2)cc1.Cl

target: T1, Sphingosine-1-phosphate transporter SPNS2 (Mus musculus); assay: as §3; format: cell-based; conditions: dose <= 5.0 µM, DDE = dose-dependent effect; in short: as §4

Row | inhibition | SMILES
68 | Dde | CCCCCCCCCCc1ccc(-c2noc(CCCN)n2)cc1.Cl

target: Sphingosine kinase 1 (Mus musculus, UniProt Q8CI15); assay: Inhibition of recombinant mouse SphK1 transfected in HEK293T cells using D-erythro-sphingosine measured after 20 mins in presence of gamma-[p32]-ATP by autoradiography and liquid scintillation counting method; format: cell-based; conditions: not given
Sequence (Q8CI15 whole entry): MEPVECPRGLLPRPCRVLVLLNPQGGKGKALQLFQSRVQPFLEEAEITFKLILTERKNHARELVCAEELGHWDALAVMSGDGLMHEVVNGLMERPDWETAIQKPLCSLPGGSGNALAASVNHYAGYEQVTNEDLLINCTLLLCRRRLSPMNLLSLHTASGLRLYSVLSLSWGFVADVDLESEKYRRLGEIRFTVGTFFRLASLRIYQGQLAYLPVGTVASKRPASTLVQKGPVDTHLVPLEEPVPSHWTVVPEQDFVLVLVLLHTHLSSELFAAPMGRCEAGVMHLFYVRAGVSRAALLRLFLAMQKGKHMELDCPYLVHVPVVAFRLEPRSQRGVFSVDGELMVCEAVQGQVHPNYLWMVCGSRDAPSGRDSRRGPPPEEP

Row | IC50 [µM] | SMILES
69 | ≥ 30 | CCCCCCCCCCc1ccc(-c2noc(CCCN)n2)cc1.Cl

system: Rattus norvegicus; assay: In vivo inactivation of Spns2 gene in Sprague-Dawley rat assessed as decrease in circulating lymphocytes at 10 mg/kg, ip measured upto 24 hrs by blood analyzer; format: functional; design: scale not given: the % may be the effect or the level left; conditions: not given
In short: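 Male rats 4 weeks old (n = 4) received a single intraperitoneal dose in PEG400/ethanol/Solutol/water vehicle. Tail-nick blood sampled at 0, 0.5, 1, 2, 4, 6 and 24 h. Lymphocytes counted from 20 μL blood on a haematology analyzer; counts compared with time 0.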

Row | SMILES | Activity [%]
70 | CCCCCCCCCCc1ccc(-c2noc(CCCN)n2)cc1.Cl | 25

organism: Mus musculus; assay: Selectivity ratio of IC50 for mouse SphK1 to recombinant mouse Snps2; conditions: not given

Row | Ratio IC50 | SMILES
71 | 15 | CCCCCCCCCCc1ccc(-c2noc(CCCN)n2)cc1.Cl

target: T3, Sphingosine kinase 2 (Mus musculus, UniProt Q9JIA7); assay: Inhibition of recombinant mouse SphK2 transfected in HEK293T cells using D-erythro-sphingosine measured after 20 mins in presence of gamma-[p32]-ATP by autoradiography and liquid scintillation counting method; format: cell-based; conditions: not given
T3 sequence (Q9JIA7 whole entry): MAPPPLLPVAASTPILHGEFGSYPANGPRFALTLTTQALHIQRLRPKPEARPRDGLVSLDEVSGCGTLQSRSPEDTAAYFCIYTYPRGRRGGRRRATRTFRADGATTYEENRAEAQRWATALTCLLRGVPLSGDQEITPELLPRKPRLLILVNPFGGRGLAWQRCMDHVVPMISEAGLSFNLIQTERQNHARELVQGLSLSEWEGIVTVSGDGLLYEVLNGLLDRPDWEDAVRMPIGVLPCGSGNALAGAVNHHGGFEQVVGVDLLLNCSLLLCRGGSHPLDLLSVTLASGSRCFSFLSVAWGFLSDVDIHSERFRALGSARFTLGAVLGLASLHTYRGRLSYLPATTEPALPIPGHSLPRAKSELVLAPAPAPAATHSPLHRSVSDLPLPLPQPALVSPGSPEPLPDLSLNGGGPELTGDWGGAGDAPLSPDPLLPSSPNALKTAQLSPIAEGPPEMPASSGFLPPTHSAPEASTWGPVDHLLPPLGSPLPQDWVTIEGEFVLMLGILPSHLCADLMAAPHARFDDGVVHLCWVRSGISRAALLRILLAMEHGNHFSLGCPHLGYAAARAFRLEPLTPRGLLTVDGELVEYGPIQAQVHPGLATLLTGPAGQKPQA
In short: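 Lysate of mouse SphK2 from baculovirus-infected Sf9 or transfected HEK293T cells (0.02–0.03 mg protein). Buffer: 20 mM Tris-Cl pH 7.4 with MgCl₂, phosphatase/protease inhibitors, 10% glycerol and 1 M KCl. Substrate 5 μM D-erythro-sphingosine, 10 μM γ-[³²P]ATP, compound 10–30,000 nM. Reaction run 20 min at 37 °C, then lipids extracted and separated by TLC. Product detected by autoradiography and quantified by scintillation counting; run in duplicate.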

Row | IC50 [µM] | SMILES
72 | 30 | CCCCCCCCCCc1ccc(-c2noc(CCCN)n2)cc1.Cl
